Tests used:
[1] = test system: CCN(CC)C(=O)c1ccc(-c2c3ccc(=[N+](C)C)cc-3[se]c3cc(N(C)C)ccc23)s1; experiment: not read
[2] = test system: CN(C)c1ccc(-c2c3ccc(=[N+](C)C)cc-3[te]c3cc(N(C)C)ccc23)cc1; experiment: not read
[3] = test system: CN(C)c1ccc2c(-c3ccc(C(=O)O)s3)c3ccc(=[N+](C)C)cc-3[te]c2c1; experiment: not read
[4] = test system: CN(C)c1ccc2c(-c3ccc(C(=O)O)s3)c3ccc(=[N+](C)C)cc-3sc2c1; experiment: not read
[5] = test system: CN(C)c1ccc2c(-c3ccc(N4CCOCC4)cc3)c3ccc(=[N+](C)C)cc-3sc2c1; experiment: not read
[6] = test system: CN(C)c1ccc2c(-c3ccccc3)c3ccc(=[N+](C)C)cc-3[te]c2c1; experiment: not read
[7] = test system: CN(C)c1ccc2c(-c3ccsc3C(=O)O)c3ccc(=[N+](C)C)cc-3[se]c2c1; experiment: not read
[8] = test system: CN(C)c1ccc2c(-c3ccsc3C(=O)O)c3ccc(=[N+](C)C)cc-3sc2c1; experiment: not read
[9] = test system: CN(C)c1ccc2c(CCCOc3ccccc3)c3ccc(=[N+](C)C)cc-3sc2c1; experiment: not read
[10] = test system: CN(C)c1cccc(-c2c3ccc(=[N+](C)C)cc-3[se]c3cc(N(C)C)ccc23)c1; experiment: not read
[11] = test system: CN(C)c1cccc(-c2c3ccc(=[N+](C)C)cc-3[te]c3cc(N(C)C)ccc23)c1; experiment: not read
[12] = test system: COc1ccc(-c2c3ccc(=[N+](C)C)cc-3[se]c3cc(N(C)C)ccc23)cc1OC; experiment: not read
[13] = test system: COc1ccc(-c2c3ccc(=[N+](C)C)cc-3sc3cc(N(C)C)ccc23)cc1OC; experiment: not read
[14] = test system: COc1cccc(-c2c3ccc(=[N+](C)C)cc-3[se]c3cc(N(C)C)ccc23)c1; experiment: not read
[15] = test system: COc1cccc(-c2c3ccc(=[N+](C)C)cc-3[te]c3cc(N(C)C)ccc23)c1; experiment: not read
[16] = test system: C[N+](C)=c1ccc2c(-c3ccccc3)c3cc4c5c(c3[te]c-2c1)CCCN5CCC4; experiment: not read
[17] = test system: CCN(CC)C(=O)c1ccc(-c2c3ccc(=[N+](C)C)cc-3[se]c3cc(N(C)C)ccc23)s1; experiment: (§1) Induction of mouse cysteine-less MDR3 ATPase activity by apparent Michaelis-Menten constant
Outline: (§2)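 Isolated P-gp ATPase activity is measured as inorganic phosphate released across a range of rhodamine concentrations. KM is the apparent Michaelis-Menten constant, the concentration giving half-maximal stimulation of ATPase activity.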

[18] = test system: CCN(CC)C(=O)c1ccc(-c2c3ccc(=[N+](C)C)cc-3sc3cc(N(C)C)ccc23)s1; experiment: as §1
Outline: as §2

[19] = test system: CCN(CC)C(=O)c1ccccc1-c1c2ccc(=[N+](C)C)cc-2sc2cc(N(C)C)ccc12; experiment: as §1
Outline: as §2

[20] = test system: CCOC(=O)c1ccc(-c2c3ccc(=[N+](C)C)cc-3sc3cc(N(C)C)ccc23)s1; experiment: as §1
Outline: as §2

[21] = test system: CN(C)c1ccc2c(-c3ccc(CCl)cc3)c3ccc(=[N+](C)C)cc-3oc2c1; experiment: as §1
Outline: as §2

[22] = test system: CN(C)c1ccc2c(-c3ccccc3C(=O)O)c3ccc(=[N+](C)C)cc-3sc2c1; experiment: as §1
Outline: as §2

[23] = test system: CN(C)c1ccc2c(-c3ccsc3C(=O)O)c3ccc(=[N+](C)C)cc-3[se]c2c1; experiment: as §1
Outline: as §2

[24] = test system: CN(C)c1ccc2c(CCCOc3ccccc3)c3ccc(=[N+](C)C)cc-3sc2c1; experiment: as §1
Outline: as §2

[25] = test system: COC(=O)c1ccccc1-c1c2ccc(=[N+](C)C)cc-2sc2cc(N(C)C)ccc12; experiment: as §1
Outline: as §2

[26] = test system: COc1ccc(-c2c3ccc(=[N+](C)C)cc-3sc3cc(N(C)C)ccc23)cc1OC; experiment: as §1
Outline: as §2

[27] = test system: COc1cccc(-c2c3ccc(=[N+](C)C)cc-3[se]c3cc(N(C)C)ccc23)c1; experiment: as §1
Outline: as §2

[28] = test system: COc1ccc(-c2c3ccc(=[N+](C)C)cc-3sc3cc(N(C)C)ccc23)cc1; experiment: not read

ATP-dependent translocase ABCB1 (Homo sapiens)
Km [1]: 0.68 µM
Km [2]: 9 µM
Km [3]: 9.6 µM
Km [4]: 140 µM
Km [5]: 10 µM
Km [6]: 8.3 µM
Km [7]: 56 µM
Km [8]: 111 µM
Km [9]: 3.2 µM
Km [10]: 3.5 µM
Km [11]: 2 µM
Km [12]: 8.3 µM
Km [13]: 4.9 µM
Km [14]: 3.3 µM
Km [15]: 3.2 µM
Km [16]: 4.4 µM

ATP-dependent translocase ABCB1 (Mus musculus)
Km [17]: 3.6 µM
Km [18]: 3.4 µM
Km [19]: 5.7 µM
Km [20]: 156 µM
Km [21]: 77 µM
Km [22]: 56 µM
Km [23]: 29 µM
Km [24]: 6 µM
Km [25]: 266 µM
Km [26]: 35 µM
Km [27]: 44 µM
Km [12]: 67 µM
Km [28]: 75 µM

Reference: ChEMBL document CHEMBL1138514, “Rhodamine inhibitors of P-glycoprotein: an amide/thioamide "switch" for ATPase activity” (J Med Chem, 2009)
